21 molecules from ChEMBL document CHEMBL1129322, “Discovery and optimization of a novel class of orally active nonpeptidic endothelin-A receptor antagonists” (J Med Chem, 1996) can be followed below.

One assay concerns the target T1, Endothelin-1 receptor (Homo sapiens, UniProt P25101).
T1 sequence (P25101 whole entry): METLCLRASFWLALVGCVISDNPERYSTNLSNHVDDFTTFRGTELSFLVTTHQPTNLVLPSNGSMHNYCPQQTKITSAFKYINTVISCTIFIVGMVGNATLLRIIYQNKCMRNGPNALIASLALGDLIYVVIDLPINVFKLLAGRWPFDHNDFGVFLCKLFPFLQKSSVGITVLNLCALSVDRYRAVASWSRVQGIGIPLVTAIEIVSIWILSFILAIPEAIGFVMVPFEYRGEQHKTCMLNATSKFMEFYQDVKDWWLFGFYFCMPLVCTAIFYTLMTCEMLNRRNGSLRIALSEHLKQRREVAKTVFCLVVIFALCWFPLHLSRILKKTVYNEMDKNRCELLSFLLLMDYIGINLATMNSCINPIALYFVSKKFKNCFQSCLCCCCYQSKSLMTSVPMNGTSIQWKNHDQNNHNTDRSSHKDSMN
In words: Binding affinity towards human Endothelin A receptor by measuring its ability to displace [125I]ET1 from CHO cells. It counts as cell-based.

The target in assay [1] is T2, Endothelin receptor (Rattus norvegicus) (UniProt P26684+P21451). As to the kind of experiment: In vivo prevention of ET-1-induced sudden death in 6 rats by pretreatment with endothelin receptor antagonist at a dose of 30 mg/kg p.o. Set-up: dose 30 mg/kg. The format is functional, organism-based. The essentials:
(§1)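 Male Sprague-Dawley rats (280-320 g) were pretreated orally with antagonist 4 h before a tail-vein injection of ET-1 (6 nmol/kg), which causes severe ECG disturbances and lethality within minutes. Oral doses were 10, 30 or 100 mg/kg. Lethality was scored as deaths/n, and ED100 was taken as the dose giving complete protection.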

The test system of assay [2] is Rattus norvegicus. As to the kind of experiment: Ability to protect rats from ET-1 induced sudden death in rats after peroral administration. It counts as functional. The essentials: as §1
The species entered for a further assay is Oryctolagus cuniculus. In words: Functional vascular ET-1 antagonism was determined in rabbit aorta rings with intact endothelium. As to conditions: read-out: pA2 (converted).
The target in assay [3] is T3, Endothelin receptor type B (Homo sapiens, UniProt P24530).
T3 sequence (P24530 whole entry): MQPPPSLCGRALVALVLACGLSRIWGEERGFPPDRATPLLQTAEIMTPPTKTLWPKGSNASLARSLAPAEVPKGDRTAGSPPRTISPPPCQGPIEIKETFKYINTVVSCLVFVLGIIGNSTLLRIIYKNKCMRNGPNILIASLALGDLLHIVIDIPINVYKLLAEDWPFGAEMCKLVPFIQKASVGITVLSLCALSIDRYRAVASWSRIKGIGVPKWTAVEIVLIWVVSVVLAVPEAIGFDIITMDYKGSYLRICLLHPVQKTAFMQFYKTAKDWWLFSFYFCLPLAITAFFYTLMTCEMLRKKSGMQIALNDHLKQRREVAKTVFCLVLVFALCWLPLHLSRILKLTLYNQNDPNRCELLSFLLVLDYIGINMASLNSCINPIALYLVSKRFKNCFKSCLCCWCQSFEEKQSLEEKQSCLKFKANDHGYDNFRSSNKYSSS
In words: (§2) Binding affinity towards human Endothelin B receptor by measuring its ability to displace [125I]ET-3 from CHO cells. The format is cell-based. In short, it runs like this:
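Membranes ([…]) from stably transfected CHO cells expressing human ET_A or ET_B receptors, or guinea pig cerebellum (ET_B), incubated with 25 pmol/L [125I]ET-1 or [125I]ET-3 with or without drugs; nonspecific binding defined with […] ET-1.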

Assay [4] deals with T2, Endothelin receptor (Rattus norvegicus). In words: In vivo prevention of ET-1-induced sudden death in 6 rats by pretreatment with endothelin receptor antagonist at a dose of 30 mg/kg p.o.; 2/6. The format is functional, organism-based. Set-up: dose 30 mg/kg. The essentials:
as §1

Assay [5] has the same target. As to the kind of experiment: In vivo prevention of ET-1-induced sudden death in 5 rats by pretreatment with endothelin receptor antagonist at a dose of 100 mg/kg p.o.; 0/5. Set-up: dose 100 mg/kg. The format is functional, organism-based. In short, it runs like this: as §1
For assay [6] the target is unchanged. As to the kind of experiment: In vivo prevention of ET-1-induced sudden death in 6 rats by pretreatment with endothelin receptor antagonist at a dose of 10 mg/kg p.o.; 6/6. It counts as functional, organism-based. Set-up: dose 10 mg/kg. The essentials: as §1
For assay [7] the target is unchanged. In words: In vivo prevention of ET-1-induced sudden death in 9 rats by pretreatment with endothelin receptor antagonist at a dose of 30 mg/kg p.o.; 9/9. The format is functional, organism-based. Set-up: dose 30 mg/kg. In short, it runs like this: as §1
Assay [8] concerns Rattus norvegicus. As to the kind of experiment: Ability to protect rats from ET-1 induced sudden death in after peroral administration. The format is functional. The essentials: as §1
The test system of assay [9] is Rattus norvegicus. As to the kind of experiment: Ability to protect rats from ET-1 induced sudden death in rats after intravenous administration. The format is functional. The essentials: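 Male Sprague-Dawley rats (280-320 g) received antagonist intravenously and were then challenged with ET-1 (6 nmol/kg) injected into a tail vein, a dose that causes lethality within minutes. ED100 was the intravenous dose giving complete protection from sudden death.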

Assay [10] deals with T2, Endothelin receptor (Rattus norvegicus). In words: In vivo prevention of ET-1-induced sudden death in 6 rats by pretreatment with endothelin receptor antagonist at a dose of 30 mg/kg p.o.; 0/6. Set-up: dose 30 mg/kg. The format is functional, organism-based. In short, it runs like this: as §1
Assay [11] shares this target. In words: In vivo prevention of ET-1-induced sudden death in 5 rats by pretreatment with endothelin receptor antagonist at a dose of 10 mg/kg p.o.; 5/5. The format is functional, organism-based. Set-up: dose 10 mg/kg. The essentials: as §1
In assay [12] the target is T3, Endothelin receptor type B. Described as §2. The format is cell-based. This is another data set of the same source.

Each structure is given as a SMILES string.

T2 sequence (P21451 whole entry, looked up): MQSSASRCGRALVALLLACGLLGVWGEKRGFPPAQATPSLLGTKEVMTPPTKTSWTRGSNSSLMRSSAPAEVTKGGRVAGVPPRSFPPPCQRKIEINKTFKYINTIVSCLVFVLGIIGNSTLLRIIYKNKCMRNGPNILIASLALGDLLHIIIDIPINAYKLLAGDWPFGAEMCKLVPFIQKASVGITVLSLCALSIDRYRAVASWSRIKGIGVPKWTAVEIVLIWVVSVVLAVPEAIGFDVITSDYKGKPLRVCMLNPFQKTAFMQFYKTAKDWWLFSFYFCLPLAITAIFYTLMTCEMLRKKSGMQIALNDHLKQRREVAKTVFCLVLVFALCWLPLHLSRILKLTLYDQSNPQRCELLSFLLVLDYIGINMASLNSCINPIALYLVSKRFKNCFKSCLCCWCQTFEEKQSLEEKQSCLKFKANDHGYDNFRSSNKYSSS
T2 sequence (P26684 whole entry, looked up): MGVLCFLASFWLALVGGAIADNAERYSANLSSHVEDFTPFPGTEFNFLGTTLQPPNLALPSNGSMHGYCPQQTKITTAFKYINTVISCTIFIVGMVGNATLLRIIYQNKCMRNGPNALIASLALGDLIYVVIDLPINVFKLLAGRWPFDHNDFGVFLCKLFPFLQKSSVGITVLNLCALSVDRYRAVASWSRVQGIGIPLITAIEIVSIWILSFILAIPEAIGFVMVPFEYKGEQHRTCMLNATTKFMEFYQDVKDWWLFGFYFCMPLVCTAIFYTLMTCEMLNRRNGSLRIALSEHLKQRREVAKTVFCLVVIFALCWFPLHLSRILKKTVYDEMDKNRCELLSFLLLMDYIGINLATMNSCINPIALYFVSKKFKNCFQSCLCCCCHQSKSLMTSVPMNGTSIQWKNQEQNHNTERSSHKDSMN

Regarding `COc1cc(OC)nc(OC(C(=O)O)C(OC)(c2cccc(C)c2)c2cccc(C)c2)n1` (stereo unspecified), the Ki on Endothelin-1 receptor turned out to be 24 nM.
On the same count and under the same terms, as for `CCc1cc(CC)nc(OC(C(=O)O)C(OC)(c2ccccc2)c2ccccc2)n1` (stereo unspecified), the figure is 1 nM.
As for `Cc1noc(NS(=O)(=O)c2cccc3c(N(C)C)cccc23)c1C` [BMS-182874], the Lethality in assay [1] amounted to 6. In the assay with Rattus norvegicus [2] (po), the ED100 was > 100 mg/kg. For the same molecule, the Kb in the assay filed under Oryctolagus cuniculus was 81.3 nM.
Take `COc1cc(OC)nc(OC(C(=O)O)C(OC)(c2cccc(F)c2)c2cccc(F)c2)n1` (stereo unspecified): affinity at Endothelin-1 receptor was put at a Ki of 11 nM.
On to `COc1cccc(Oc2c(NS(=O)(=O)c3ccc(C(C)(C)C)cc3)ncnc2OCCO)c1`, for which the ED100 in the assay with Rattus norvegicus [2] is >100 mg/kg. In the assay filed under Oryctolagus cuniculus, the Kb is > 1000 nM.
Take `COC(=O)C(Oc1nc(OC)cc(OC)n1)C(C)(Oc1ccc(C(C)C)cc1)c1ccccc1` (stereo unspecified): the Ki is 3000 nM in assay [3] and 250 nM on Endothelin-1 receptor.
Turning to `COc1nc(OC(C(=O)O)C(OC)(c2ccccc2)c2ccccc2)nc2c1CCO2` (stereo unspecified), the Lethality in [4] stood at 2; in assay [5], 0; in [6], 6. In addition, the Ki on Endothelin-1 receptor is 0.9 nM. The same molecule showed an ED100 in the assay with Rattus norvegicus [2] of 100 mg/kg. Also, in the assay listed under Oryctolagus cuniculus, the Kb is 0.933 nM.
With `CCc1cc(C)nc(OC(C(=O)O)C(OC)(c2ccccc2)c2ccccc2)n1` (stereo unspecified), at Endothelin-1 receptor, the Ki worked out at 0.7 nM.
In the case of `COc1cc(C)nc(OC(C(=O)O)C(OC)(c2ccccc2)c2ccccc2)n1` (stereo unspecified), the Ki at Endothelin-1 receptor is 0.12 nM.
Same read-out and setting: as for `COc1cc(OC)nc(OC(C(=O)O)C(OC)(c2ccc(C)cc2)c2ccc(C)cc2)n1` (stereo unspecified), the figure is 200 nM.
Regarding `COC(=O)C(Oc1nc(OC)cc(OC)n1)C(C)(Oc1ccc(SC)cc1)c1ccccc1` (stereo unspecified), the values for the Ki (in assay [3]; at Endothelin-1 receptor) were 4700 nM and 160 nM, respectively.
The molecule `COc1cc(OC)nc(OC(C(=O)O)C(OCCC(C)(C)C)(c2ccccc2)c2ccccc2)n1` (stereo unspecified) gave a Ki at Endothelin-1 receptor of 340 nM.
On Endothelin-1 receptor, `COc1cc(OC)nc(OC(C(=O)O)C(OC)(c2ccc(Cl)cc2)c2ccc(Cl)cc2)n1` (stereo unspecified) displayed a Ki of 245 nM.
Still for that read-out and setting: the same measure for `COc1cc(OC)nc(OC(C(=O)O)C(O)(c2ccccc2)c2ccccc2)n1` (stereo unspecified): 130 nM; for `COc1cc(OC)nc(OC(C(=O)O)C(OC)(c2ccccc2F)c2ccccc2F)n1` (stereo unspecified): 150 nM; for `CCOc1cc(OCC)nc(OC(C(=O)O)C(OC)(c2ccccc2)c2ccccc2)n1` (stereo unspecified): 174 nM.
Molecule `CCCOc1ccc2c(c1)[C@@H](c1ccc(OC)cc1OCC(=O)O)[C@H](C(=O)O)[C@H]2c1ccc2c(c1)OCO2` [SB-209670] displayed an ED100 in the assay on Rattus norvegicus [2] of 100 mg/kg. The Kb in the assay listed under Oryctolagus cuniculus was 0.158 nM.
Regarding `COc1nc(OC(C(=O)O)C(OC)(c2ccccc2)c2ccccc2)nc2c1CCC2` (stereo unspecified), at Endothelin-1 receptor, the affinity corresponds to a Ki of 0.4 nM. The values for the Lethality in assay [5] and in assay [7] were 0 and 9, respectively. Besides, the Kb in the assay listed under Oryctolagus cuniculus was 0.575 nM. In the assay on Rattus norvegicus [8], the ED100 was found to be 100 mg/kg.
For `COC(c1ccccc1)(c1ccccc1)C(Oc1nc(C)cc(C)n1)C(=O)O` (stereo unspecified), the Ki at Endothelin-1 receptor came to 1 nM.
Same read-out and setting: as for `COc1cccc(C(OC)(c2cccc(OC)c2)C(Oc2nc(OC)cc(OC)n2)C(=O)O)c1` (stereo unspecified), the figure is 22 nM.
As for `COc1cc(OC)nc(OC(C(=O)O)C(OC)(c2ccccc2)c2ccccc2)n1` (stereo unspecified), the ED100 in the assay on Rattus norvegicus [9] amounted to 10 mg/kg; with Rattus norvegicus [2], 30 mg/kg. Moreover, the Lethality in assay [10] stood at 0; in assay [11], 5. Further, the Kb in the assay filed under Oryctolagus cuniculus was 45.7 nM. In assay [12], the Ki stood at 371 nM.
